{"data": "Experimental data of several laboratories", "target": "High affinity nerve growth factor receptor (NTRK1, Homo sapiens, UniProt P04629)", "note": "Each line is one published result; the experiments were not run side by side."}
{"SMILES": "C[C@@H]1CCN(c2nccc(-c3cnn4ncccc34)n2)C1", "test": "binding", "setting": "1 µM", "remaining binding": "61%"}
{"SMILES": "O=C(NCCCN1CCOCC1)c1ccc(Nc2nccc(-c3cc4ccccc4s3)n2)cc1", "test": "binding, competition with immobilised ligand", "setting": "1 µM", "remaining binding": "19%"}
{"SMILES": "Cn1cc(Cl)c2c(Oc3c(F)cc(Nc4cc(Cl)nc(N)n4)cc3F)ccnc21", "test": "cell-free assay, competition with immobilised ligand", "setting": "0.1 µM", "remaining binding": "74%"}
{"SMILES": "COc1ccnn2ncc(-c3ccnc(N(C)C)n3)c12", "test": "binding", "setting": "1 µM", "remaining binding": "79%"}
{"SMILES": "Cc1nc(N2CC[C@@H](O)C2)ncc1-c1cc(C(F)(F)F)cc2[nH]ncc12", "test": "cell-free assay, competition with immobilised ligand", "setting": "1 µM", "remaining binding": "56%"}
{"SMILES": "CCN1CCN(Cc2ccc(C(=O)Nc3ccc(C)c(Oc4ccc5c(c4)CC(=O)N5)c3)cc2C(F)(F)F)CC1", "test": "binding, competition with immobilised ligand", "setting": "1 µM", "remaining binding": "100%"}
{"SMILES": "O=C(NCC1CCOCC1)c1n[nH]cc1NC(=O)c1c(F)cccc1F", "test": "binding, competition with immobilised ligand", "setting": "1 µM", "remaining binding": "100%"}
{"SMILES": "N[C@H]1CCN(c2nccc(-c3cnn4ncccc34)n2)C1", "test": "binding", "setting": "1 µM", "remaining binding": "85%"}
{"SMILES": "NS(=O)(=O)c1cc(NC(=O)Cc2ccccc2)ccc1Oc1cccc(Cl)c1", "test": "cell-free assay, competition with immobilised ligand", "setting": "1 µM", "remaining binding": "73%"}
{"SMILES": "O=C(NCCCN1CCOCC1)c1ccc(Nc2ncc(Cl)c(-c3ccc(Cl)s3)n2)cc1", "test": "binding, competition with immobilised ligand", "setting": "1 µM", "remaining binding": "17%"}
{"SMILES": "CN(CCCC(F)(F)F)c1nccc(-c2cnn3ncccc23)n1", "test": "binding", "setting": "1 µM", "remaining binding": "100%"}
{"SMILES": "N#Cc1ccccc1CSc1nnc2c(n1)[nH]c1ccccc12", "test": "binding, competition with immobilised ligand", "setting": "10 µM", "remaining binding": "98%"}
{"SMILES": "CN(C(=O)c1ccccc1)c1cc(N(C)c2ccc3c(c2)CCc2ccc(C(=O)NCCN4CCOCC4)cc2C3=O)ccc1F", "test": "cell-free assay, competition with immobilised ligand", "setting": "1 µM", "remaining binding": "79%"}
{"SMILES": "CN(C)c1ncc(F)c(-c2cnn3ncccc23)n1", "test": "binding", "setting": "1 µM", "remaining binding": "97%"}
{"SMILES": "C=CC(=O)N1CCC(C(=O)NCC(=O)N2CCN(c3nc(-c4cnc(N)nc4C(F)F)nc(N4CCOCC4)n3)CC2)CC1", "test": "binding, competition with immobilised ligand", "setting": "1 µM", "remaining binding": "81%"}
{"SMILES": "O=C(NCCCC1CCCCC1)c1ccc(CNC(=O)c2cnn(-c3ccccc3)c2C(F)(F)F)cc1", "test": "cell-free assay, competition with immobilised ligand", "setting": "0.1 µM", "remaining binding": "100%"}
{"SMILES": "FC(F)(F)Oc1cccc(-c2cnc3ccc(-c4ccncc4)nn23)c1", "test": "cell-free assay, competition with immobilised ligand", "setting": "5 µM", "remaining binding": "1.9%"}
{"SMILES": "Nc1c(C(=O)NCc2ccc(C(=O)NCCCC3CCCCC3)cc2)cnn1-c1ccccc1", "test": "cell-free assay, competition with immobilised ligand", "setting": "0.1 µM", "remaining binding": "100%"}
{"SMILES": "CN1CCN(c2ccc(Nc3nccc(-c4cccc([N+](=O)[O-])c4)n3)cc2C(F)(F)F)CC1", "test": "binding", "setting": "10 µM", "remaining binding": "13%"}
{"SMILES": "CN(C)c1nccc(-c2cnc3ncccn23)n1", "test": "binding", "setting": "1 µM", "remaining binding": "72%"}
{"SMILES": "O=C(c1ccc(Nc2ncc(Cl)c(-c3ccc(Cl)s3)n2)cc1)N1CCC(N2CCCC2)CC1", "test": "binding, competition with immobilised ligand", "setting": "1 µM", "remaining binding": "1.3%"}
{"SMILES": "CN(c1ccnc(CNc2nc(Nc3ccc4c(c3)CC(=O)N4)ncc2C(F)(F)F)n1)S(C)(=O)=O", "test": "cell-free assay, competition with immobilised ligand", "setting": "1 µM", "remaining binding": "10%"}
{"SMILES": "COc1cnc(Nc2cccc(S(N)(=O)=O)c2)nc1N1CCN(c2ccccc2)C(=O)C1", "test": "binding, competition with immobilised ligand", "setting": "1 µM", "remaining binding": "100%"}
{"SMILES": "COc1ncc2cc3ccccc3nc2c1C#N", "test": "cell-free assay, competition with immobilised ligand", "setting": "5 µM", "remaining binding": "100%"}
